From ChEMBL document CHEMBL1914404, “Synthesis and biochemical evaluation of δ(2)-isoxazoline derivatives as DNA methyltransferase 1 inhibitors” (J Med Chem, 2011) come the findings set out here.

Assay [1] addresses T1, DNA (cytosine-5)-methyltransferase 1 (Homo sapiens, UniProt P26358). Nature of the assay: Inhibition of human recombinant DNMT1 expressed in Sf9 cells assessed as incorporation of [3H]S-adenosyl methionine into hemimethylated oligonucleotide substrate after 3 hrs by scintillation counting.
The target of assay [2] is T1, DNA (cytosine-5)-methyltransferase 1. Kind of assay: Inhibition of human recombinant DNMT1 expressed in Sf9 cells assessed as remaining activity at 2 mM after 3 hrs by scintillation counting in presence of [3H]S-adenosyl methionine. In short, it runs like this: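 Single-point screen at 2 mM (compounds in DMSO, DMSO control) against 500 nM Sf9-expressed human DNMT1, hemimethylated oligo 0.4 μM, 0.7 μM [3H]AdoMet, pH 7.5 Tris buffer, 37 °C for 3 h; filter-bound tritium counted. Relative enzyme activity (% of control) as mean of three measurements with SD; inhibition >20% scored positive.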

In assay [3] the test system is HCT-116. Kind of assay: Antiproliferative activity against human HCT116 cells assessed as growth inhibition by measuring doubling time after 72 hrs by trypan blue staining. It is filed as functional, cell-based. The gist of the method:
(§1)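 HCT116 colon carcinoma cells incubated 72 h with test compound at 300, 500 and 750 μM, azacytidine 1 μM as positive control, DMSO alone as control.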

For assay [4], the system named is HCT-116. Nature of the assay: Antiproliferative activity against human HCT116 cells assessed as growth inhibition by measuring proliferation rate after 72 hrs by trypan blue staining. In kind it is functional, cell-based. The gist of the method:
as §1

In assay [5] the target is T1, DNA (cytosine-5)-methyltransferase 1. Kind of assay: Selectivity ratio of IC50 for procaine to compound for human recombinant DNMT1 expressed in Sf9 cells assessed as incorporation of [3H]S-adenosyl methionine into hemimethylated oligonucleotide substrate after 3 hrs by scintillation counting.
For assay [6] the target is unchanged. Nature of the assay: Competitive inhibition of human recombinant DNMT1 expressed in Sf9 cells using [3H]S-adenosyl methionine as substrate at 150 uM after 1 hr by scintillation counting. The gist of the method: (§2)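 Mode-of-inhibition assay: standard DNMT1 filter assay (500 nM enzyme) modified with inhibitor fixed at 150 μM and 1 h at 37 °C; either [3H]SAM or the oligo substrate concentration increased while the other held. Activity with inhibitor under standard conditions set as 100% inhibition; curves interpreted by the Lai and Wu model.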

Assay [7] concerns HCT-116. Kind of assay: Antiproliferative activity against human HCT116 cells after 72 hrs by trypan blue staining. In kind it is functional. The note with it: HCT-116, 72 h. In short, it runs like this: as §1
For assay [8], the target named is T1, DNA (cytosine-5)-methyltransferase 1. Nature of the assay: Non-competitive inhibition of human recombinant DNMT1 expressed in Sf9 cells using oligonucleotide as substrate after 1 hr by scintillation counting. The gist of the method:
as §2

Active and inactive are the calls of the source. The rule behind the calls is not given here.

As a reminder, the IC50 is the point on the concentration scale where inhibition reaches its midpoint. The term GI50 denotes the concentration giving 50% growth inhibition. Read a high GI50 as less potent growth inhibition.

T1 sequence (P26358 whole entry): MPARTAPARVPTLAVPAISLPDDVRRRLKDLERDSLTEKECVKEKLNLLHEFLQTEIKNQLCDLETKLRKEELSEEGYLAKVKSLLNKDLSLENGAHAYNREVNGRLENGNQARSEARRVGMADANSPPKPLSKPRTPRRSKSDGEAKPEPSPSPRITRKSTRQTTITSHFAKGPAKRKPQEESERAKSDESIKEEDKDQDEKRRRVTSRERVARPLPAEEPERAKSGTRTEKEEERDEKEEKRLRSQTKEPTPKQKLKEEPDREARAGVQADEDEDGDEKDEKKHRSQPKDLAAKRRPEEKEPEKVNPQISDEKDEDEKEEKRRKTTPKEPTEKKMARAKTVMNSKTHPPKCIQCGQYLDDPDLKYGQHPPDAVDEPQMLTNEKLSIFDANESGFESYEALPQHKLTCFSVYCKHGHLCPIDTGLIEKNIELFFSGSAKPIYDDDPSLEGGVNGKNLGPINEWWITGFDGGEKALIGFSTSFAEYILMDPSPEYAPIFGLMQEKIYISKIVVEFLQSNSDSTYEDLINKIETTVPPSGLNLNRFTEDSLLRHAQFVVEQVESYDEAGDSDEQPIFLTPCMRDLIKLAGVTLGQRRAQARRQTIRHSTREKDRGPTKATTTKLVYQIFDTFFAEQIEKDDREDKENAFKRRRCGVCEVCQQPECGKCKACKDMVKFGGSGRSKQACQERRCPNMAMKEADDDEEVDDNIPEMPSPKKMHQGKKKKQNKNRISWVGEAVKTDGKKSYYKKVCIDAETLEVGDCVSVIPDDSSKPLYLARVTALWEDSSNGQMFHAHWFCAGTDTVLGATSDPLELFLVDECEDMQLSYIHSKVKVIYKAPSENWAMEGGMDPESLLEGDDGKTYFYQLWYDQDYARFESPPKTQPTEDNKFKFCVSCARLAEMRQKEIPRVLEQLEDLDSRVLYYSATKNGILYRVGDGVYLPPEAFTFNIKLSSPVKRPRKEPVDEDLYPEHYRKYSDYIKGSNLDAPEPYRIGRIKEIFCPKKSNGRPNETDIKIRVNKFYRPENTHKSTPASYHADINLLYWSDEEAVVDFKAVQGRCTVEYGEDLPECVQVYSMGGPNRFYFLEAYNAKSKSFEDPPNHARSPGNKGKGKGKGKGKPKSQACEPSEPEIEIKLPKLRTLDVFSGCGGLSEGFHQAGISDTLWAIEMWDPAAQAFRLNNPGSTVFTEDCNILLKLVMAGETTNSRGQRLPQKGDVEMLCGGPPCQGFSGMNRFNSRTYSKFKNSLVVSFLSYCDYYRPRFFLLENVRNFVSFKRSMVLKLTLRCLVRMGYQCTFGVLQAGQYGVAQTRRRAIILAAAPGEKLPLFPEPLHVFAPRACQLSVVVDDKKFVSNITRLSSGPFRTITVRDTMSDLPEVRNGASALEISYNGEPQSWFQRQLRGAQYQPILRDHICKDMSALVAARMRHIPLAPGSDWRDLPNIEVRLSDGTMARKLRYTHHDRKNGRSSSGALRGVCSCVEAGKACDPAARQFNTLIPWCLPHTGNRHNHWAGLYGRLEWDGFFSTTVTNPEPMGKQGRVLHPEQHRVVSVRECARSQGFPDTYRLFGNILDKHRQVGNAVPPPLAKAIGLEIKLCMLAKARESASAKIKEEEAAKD

Regarding `CN(C)CC1CC(c2ccc(N)cc2)=NO1` (configuration not stated), the IC50 in assay [1] came out at 270 µM. Further, the Activity in assay [2] was determined as 20.2%.

Turning to `CN(C)CC1CC(c2ccccc2)=NO1` (configuration not stated), the outcome in assay [2] was inactive.

Take `O=[N+]([O-])c1ccc(C2=NC[C@H](CN3CCCC3)O2)cc1`: the “growth inhibition (GI)” value in the assay on HCT-116 [3] and in the assay with HCT-116 [4] was “inactive” throughout.

Take `CN1CC2ON=C(c3ccc(O)cc3)C2C1` (configuration not stated): the outcome in assay [2] was inactive.

`CN1CC2ON=C(Cc3ccc(N)cc3)C2C1` (configuration not stated): the Activity in assay [2] is 3.3%.

Turning to `CN(C)CC1CC(c2ccc(C(=O)O)cc2)=NO1` (configuration not stated), the Activity in assay [2] is 23%.

For `CN(C)CC1CC(Cc2ccc(N)cc2)=NO1` (configuration not stated), in assay [2], the Activity worked out at 28.3%.

For the compound `Cc1ccc(S(=O)(=O)Oc2ccc(C3=NOC4CN(C)CC34)cc2)cc1` (configuration not stated), in assay [2], the Activity was determined as 18.6%.

Turning to `COc1ccc(CC2=NOC3CN(C)CC23)cc1` (configuration not stated), the IC50 in assay [1] was found to be 1130 µM. Moreover, the Activity in assay [2] is 1.7%.

Regarding `CN1CC2ON=C(Cc3ccc([N+](=O)[O-])cc3)C2C1` (configuration not stated), the IC50 in assay [1] was determined as 310 µM. Also, the Activity in assay [2] came out at 3.8%.

Regarding `CN1CC2ON=C(c3ccccc3)C2C1` (configuration not stated), the outcome in assay [2] was inactive.

For `Cc1ccc(S(=O)(=O)Oc2ccc(C3=NOC(CN(C)C)C3)cc2)cc1` (configuration not stated), the Activity in assay [2] came out at 90.6%.

Consider `CN1CC2ON=C(Cc3ccccc3)C2C1` (configuration not stated), for which the Activity in assay [2] came to 84%.

Consider `CN(C)CC1CC(Cc2ccc([N+](=O)[O-])cc2)=NO1` (configuration not stated), for which the IC50 in assay [1] turned out to be 1600 µM. Also, in assay [2], the Activity was found to be 14.8%.

As for `CN1CC2ON=C(c3ccc(C(=O)O)cc3)C2C1` (configuration not stated), the result in assay [2] was inactive.

`Nc1ncnc2c1ncn2[C@@H]1O[C@H](CSCC[C@H](N)C(=O)O)[C@@H](O)[C@H]1O`: the Activity in assay [2] was 0.5%.

As for `CN(C)CC1CC(Cc2ccccc2)=NO1` (configuration not stated), the Activity in assay [2] is 17.1%.

For the compound `CCN(CC)CCOC(=O)c1ccc(N)cc1`, the outcome in assay [2] was inactive.

As to `O=C(O)[C@H](Cc1c[nH]c2ccccc12)N1C(=O)c2ccccc2C1=O`, in assay [2], the result was inactive.

On to `CN(C)CC1CC(c2ccc([N+](=O)[O-])cc2)=NO1` (configuration not stated), for which the IC50 in assay [1] was determined as 150 µM. Besides, in assay [5], the Ratio IC50 is 10. Also, the inhibition entry in assay [6] and in assay [8] was “Active” in each case. This compound gave a GI50 with HCT-116 [7] of 360 µM. For the same compound, the Activity in assay [2] amounted to 0.3%.

Take `COc1ccc(CC2=NOC(CN(C)C)C2)cc1` (configuration not stated): the outcome in assay [2] was inactive.

As for `CN1CC2ON=C(c3ccc(N)cc3)C2C1` (configuration not stated), the 50% inhibitory concentration (IC50) in assay [1] worked out at 570 µM. Moreover, the Activity in assay [2] was 5.1%.

For the compound `CN(C)CC1CC(c2ccc(O)cc2)=NO1` (configuration not stated), the Activity in assay [2] was determined as 88%.

As to `CN1CC2ON=C(c3ccc([N+](=O)[O-])cc3)C2C1` (configuration not stated), in assay [2], the Activity amounted to 34.9%.

Regarding `COc1ccc(C2=NOC(CN(C)C)C2)cc1` (configuration not stated), the Activity in assay [2] was 3.3%.

`COc1ccc(C2=NOC3CN(C)CC23)cc1` (configuration not stated): in assay [2], the Activity turned out to be 95.6%.
